Source: ChEMBL document CHEMBL1138180, “Design and synthesis of new tetrazolyl- and carboxy-biphenylylmethyl-quinazolin-4-one derivatives as angiotensin II AT1 receptor antagonists” (J Med Chem, 2006)
Calls of active or inactive are those of the source. No cut-off for these calls is given here.

Key:
[1] = molecular target: T1, Type-1 angiotensin II receptor (Homo sapiens) (UniProt P30556); assay: Displacement of [125I]-Sar(1)Ile(8)-Ang 2 from human AT1 receptor in CHO cells; format: cell-based
T1 sequence (whole entry): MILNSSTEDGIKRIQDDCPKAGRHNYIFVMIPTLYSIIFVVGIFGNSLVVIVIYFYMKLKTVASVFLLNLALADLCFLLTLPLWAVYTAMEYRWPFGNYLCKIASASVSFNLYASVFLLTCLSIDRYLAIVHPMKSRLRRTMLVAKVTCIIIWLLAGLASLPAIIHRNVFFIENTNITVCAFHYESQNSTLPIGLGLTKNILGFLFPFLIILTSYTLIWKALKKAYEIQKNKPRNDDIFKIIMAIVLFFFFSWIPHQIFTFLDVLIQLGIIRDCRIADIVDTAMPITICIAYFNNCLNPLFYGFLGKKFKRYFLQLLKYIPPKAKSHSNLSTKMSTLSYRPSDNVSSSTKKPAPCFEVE
How it was run: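 Membranes from CHO cells stably expressing human AT1 receptor, in 50 mM Tris-HCl pH 7.4 with 100 mM NaCl, 6 mM MgCl2 and 0.1% BSA. ~50 µg protein incubated 1 h at room temperature with 0.15 nM 125I-Sar1Ile8-Ang II, with or without competitor at 10 µM final. Bound ligand separated by centrifugation, counted as cpm. Control had DMSO and no competitor. Mean cpm ± SEM.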

[2] = system: Rattus norvegicus; assay: Reduction of the systolic blood pressure in normotensive Sprague-Dawley rat at 3 mg/kg, ip; format: functional, organism-based; design: dose 3 mg/kg; conditions: Artery
How it was run: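 Normotensive male rats (230-250 g), n = 6 per group, given a single ip dose of 3 mg/kg in 0.1 mL DMSO, with a DMSO vehicle control. Systolic BP measured 2 h later by tail-cuff in conscious, cage-acclimatized rats in a 31-32 °C chamber. Mean % reduction versus control reported; ANOVA/LSD.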

[3] = system: Rattus norvegicus; assay: Reduction of the systolic blood pressure in hypertensive Sprague-Dawley rat at 3 mg/kg, ip; format: functional, organism-based; design: dose 3 mg/kg; conditions: Artery
How it was run: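 Male rats (230-250 g) made hypertensive with DOCA 10 mg/kg sc daily plus 8% NaCl diet for 3-4 weeks. Single ip dose of 3 mg/kg in 0.1 mL DMSO, n = 6 per group. Systolic BP measured by tail-cuff in conscious rats 24 h before and 2 h after dosing. Normotensive and hypertensive DMSO controls included. Mean ± SE, ANOVA/LSD.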

Activity [1]	SMILES	Activity [2]	Activity [3]
Active	CSc1nc2ccccc2c(=O)n1Cc1ccc(-c2ccccc2-c2nn[nH]n2)cc1	Active	Active
Active	CCCCc1nc(Cl)c(CO)n1Cc1ccc(-c2ccccc2-c2nnn[nH]2)cc1	Active	Active

Further lines, the molecule ahead of its results:

SMILES	Activity [1]	Activity [2]	Activity [3]
O=c1[nH]c2ccccc2c(=O)n1Cc1ccc(-c2ccccc2-c2nn[nH]n2)cc1	Active	Active	Active
CSc1nc2ccccc2c(=O)n1Cc1ccc(-c2ccccc2C(=O)O)cc1	Active	Active	Active
Oc1nc(SCc2ccc(-c3ccccc3-c3nn[nH]n3)cc2)nc2ccccc12	inactive	–	–
